The text below walks through data of ChEMBL document CHEMBL4261642, “Design, synthesis, and ex vivo evaluation of a selective inhibitor for retinaldehyde dehydrogenase enzymes” (Bioorg Med Chem, 2018).

Molecules are shown by their SMILES.

Test [1] concerns the target T1, Retinal dehydrogenase 2 (Gallus gallus, UniProt O93344).
T1 sequence (O93344 whole entry): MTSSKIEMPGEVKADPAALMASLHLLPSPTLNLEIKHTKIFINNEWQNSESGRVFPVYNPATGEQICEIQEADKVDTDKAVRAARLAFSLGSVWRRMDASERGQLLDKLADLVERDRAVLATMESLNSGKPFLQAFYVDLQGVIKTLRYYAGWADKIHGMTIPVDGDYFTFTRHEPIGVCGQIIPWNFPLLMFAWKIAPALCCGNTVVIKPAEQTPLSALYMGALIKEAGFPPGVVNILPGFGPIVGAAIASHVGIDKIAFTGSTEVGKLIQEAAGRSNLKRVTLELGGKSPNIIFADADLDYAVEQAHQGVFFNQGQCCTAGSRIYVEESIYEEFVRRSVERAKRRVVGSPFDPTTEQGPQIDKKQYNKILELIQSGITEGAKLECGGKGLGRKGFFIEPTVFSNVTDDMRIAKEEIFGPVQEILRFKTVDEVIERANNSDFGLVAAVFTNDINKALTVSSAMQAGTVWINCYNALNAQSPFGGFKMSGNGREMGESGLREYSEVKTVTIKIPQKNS
The test can be described thus: Inhibition of N-terminal His6-tagged recombinant chick RALDH2 expressed in Escherichia coli BL21(DE3) cells using RAL as substrate measured after 30 mins in presence of NADH by Morrison's plot analysis. The method in brief:
(§1)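 Ki obtained by fitting the Morrison tight-binding equation to the 20-min pre-incubation retinaldehyde/NADH fluorescence inhibition data. Inputs were enzyme concentration (RALDH1 0.358, RALDH2 0.091, RALDH3 0.355, hRALDH2 0.176 μM), substrate concentration and Km. Triplicates from 3–5 independent experiments.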

For test [2], the target named is T1, Retinal dehydrogenase 2. The test can be described thus: Inhibition of RALDH2 in living intact choroid isolated from 4 day recovering chick eyes assessed as inhibition of ATRA synthesis after 24 hrs in presence of […].
The target in test [3] is T2, Retinal dehydrogenase 2 (Gallus gallus) (UniProt O93344).
T2 sequence (whole entry): T1 sequence (O93344 whole entry)
Description: Inhibition of RALDH2 in choroidal cytosol fraction from control chick assessed as inhibition of ATRA synthesis at 0.1 to 6 uM pre-incubated for 20 mins followed by […] addition and measured after 30 mins by HPLC analysis.

Test [4] is filed under the species Gallus gallus. The test can be described thus: Inhibition of N-terminal His6-tagged recombinant chick RALDH3 expressed in Escherichia coli BL21(DE3) cells at 100 nM using RAL as substrate assessed as Vmax preincubated for 20 mins followed by substrate addition and measured after 30 mins in presence of NADH by fluorescence assay (reference value: 107.3 +/- 15.97 pmol/microM/min).

The species named for test [5] is Gallus gallus. The test can be described thus: Inhibition of N-terminal His6-tagged recombinant chick RALDH3 expressed in Escherichia coli BL21(DE3) cells at 100 nM using RAL as substrate assessed as Km preincubated for 20 mins followed by substrate addition and measured after 30 mins in presence of NADH by fluorescence assay (reference value: 84.45 +/- 30.99 microM).

Test [6] has as its target T2, Retinal dehydrogenase 2 (Gallus gallus). The test can be described thus: Inhibition of chick RALDH2 expressed in doxycycline-inducible HEK293 cells assessed as inhibition of ATRA synthesis at 0.5 uM after 24 hrs in presence of […].
Test [7] addresses T1, Retinal dehydrogenase 2. The test can be described thus: Inhibition of RALDH2 in choroidal cytosol fraction from 4 day recovering chick assessed as inhibition of ATRA synthesis pre-incubated for 20 mins followed by […] addition and measured after 30 mins by HPLC analysis.
The target of test [8] is T3, Retinal dehydrogenase 2 (Homo sapiens, UniProt O94788).
T3 sequence (O94788 whole entry): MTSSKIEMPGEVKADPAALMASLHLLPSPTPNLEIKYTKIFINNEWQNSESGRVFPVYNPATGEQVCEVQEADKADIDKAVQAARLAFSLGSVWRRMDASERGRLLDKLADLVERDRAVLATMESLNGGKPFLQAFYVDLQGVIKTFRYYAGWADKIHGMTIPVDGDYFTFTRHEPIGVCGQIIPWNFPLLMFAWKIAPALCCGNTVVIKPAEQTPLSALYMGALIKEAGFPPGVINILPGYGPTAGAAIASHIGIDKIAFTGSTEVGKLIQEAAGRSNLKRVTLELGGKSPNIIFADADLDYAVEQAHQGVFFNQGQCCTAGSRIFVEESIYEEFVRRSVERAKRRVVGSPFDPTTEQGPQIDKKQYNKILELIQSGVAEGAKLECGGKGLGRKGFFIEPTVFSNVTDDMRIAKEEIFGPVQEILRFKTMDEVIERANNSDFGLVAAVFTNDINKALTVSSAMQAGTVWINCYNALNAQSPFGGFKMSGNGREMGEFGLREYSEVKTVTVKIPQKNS
Description: Inhibition of N-terminal His6-tagged recombinant human RALDH2 using RAL as substrate measured after 30 mins in presence of NADH by Morrison's plot analysis. The method in brief: as §1

The target in test [9] is T2, Retinal dehydrogenase 2 (Gallus gallus). Description: Inhibition of chick RALDH2 expressed in doxycycline-inducible HEK293 cells assessed as inhibition of ATRA synthesis at 2 uM after 24 hrs in presence of ATRA and NAD+. Type of test: cell-based.
In test [10] the target is T3, Retinal dehydrogenase 2. Description: Inhibition of N-terminal His6-tagged recombinant human RALDH2 using RAL as substrate preincubated for 20 mins followed by substrate addition and measured after 30 mins in presence of NADH by fluorescence assay. The method in brief: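 Purified His-tagged recombinant enzyme in dialysis buffer with 2 mM DTT. Amounts were chick RALDH1 2 μg (0.358 μM), chick RALDH2 0.5 μg (0.091 μM), chick RALDH3 2 μg (0.355 μM) and human RALDH2 1 μg (0.176 μM). Enzyme pre-incubated 20 min at 37°C with 0–10 μM inhibitor in DMSO. Reaction started with final 4 mM NAD+ in pyrophosphate pH 8.2 buffer plus 250 μM retinaldehyde, 30 min at 37°C. NADH read fluorimetrically (Ex/Em 540/590) against a standard curve. Triplicates, 3–5 experiments.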

Test [11] addresses T2, Retinal dehydrogenase 2 (Gallus gallus). The test can be described thus: Inhibition of RALDH2 in choroidal cytosol fraction from 4 day recovering chick assessed as inhibition of ATRA synthesis at 0.1 to 6 uM pre-incubated for 20 mins followed by […] addition and measured after 30 mins by HPLC analysis. The method in brief: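 Choroid cytosol fractions (100,000 × g supernatant) from 4-day recovering chick eyes pre-incubated 20 min at 37°C with 0.01–6 μM inhibitor or DMSO. Reaction started with 4 mM NAD+ and 25 μM all-trans-retinaldehyde, 30 min at 37°C. ATRA extracted and quantified by reverse-phase HPLC (350 nm, MS). Two experiments, n = 3–5 each.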

A short description of test [12]: Inhibition of N-terminal His6-tagged recombinant chick RALDH3 expressed in Escherichia coli BL21(DE3) cells using RAL as substrate measured after 30 mins in presence of NADH by Morrison's plot analysis. Also noted: species or system Gallus gallus. The method in brief:
as §1

The Ki is a measure of affinity in units of concentration, obtained from inhibition or displacement. The EC50 is the concentration giving half of the maximal effect. Usually inhibition stands for the change of the read-out against control, counted positive when it falls. In general, Km refers to the concentration of substrate that gives half-maximal velocity. As usually defined, the IC50 is the concentration that gives 50% inhibition. Take `CC1=C(/C=C/C(C)=C/C=C/C(C)=C/C(=O)C(Cl)Cl)C(C)(C)CCC1`: the inhibition constant Ki in test [1] amounted to 5.1 nM; in test [8], 64.3 nM; in [12] it was 6.74 nM. The concentration giving a half-maximal response (EC50) in test [2] is 120 nM. In addition, the inhibition in test [3] was 92 to 99%; in test [6], 47%; in test [9] it was 93%; in test [11], 70 to 96%. Besides, in [4], the Vmax came to 68.4 pmol/µM/min. In addition, in test [5], the Km came to 52.7 µM. Further, the concentration for half-maximal inhibition (IC50) in test [7] turned out to be 53.6 nM; in test [10] it was 191 nM.
